14-3-3 Bad inh – disrupts binding of bovine 14-3-3 zeta to phospho-Bad peptide. P63103. TR-FRET 14-3-3zeta/Dy647-pBad peptide displacement, 1 h. inhibition, % at 21.7 µM. 0.71% of 220,000 active. AID 781;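 active = inhibition above about 70%, limit read from the data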;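 note: 0% = full 14-3-3 plus peptide FRET controls and 100% = background without 14-3-3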
Target sequence (P63103 whole entry, looked up): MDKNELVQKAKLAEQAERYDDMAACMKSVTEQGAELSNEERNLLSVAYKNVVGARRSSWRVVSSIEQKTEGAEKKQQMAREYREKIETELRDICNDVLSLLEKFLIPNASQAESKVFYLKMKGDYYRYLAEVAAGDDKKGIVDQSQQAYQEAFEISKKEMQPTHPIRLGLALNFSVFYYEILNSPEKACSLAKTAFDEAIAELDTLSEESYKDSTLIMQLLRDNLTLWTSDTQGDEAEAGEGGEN
RBBP9 inh – inhibitors of human serine hydrolase RBBP9. O75884. recombinant RBBP9, FP-Rh probe fluorescence polarization. inhibition, % at 7.94 µM. 0.2% of 220,000 active;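 active = inhibition above the campaign mean of all tested compounds plus 3 SD, cut at about 14% in these data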;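 note: plate controls were DMSO wells with RBBP9 for no effect and wells lacking RBBP9 protein for full effect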
Target sequence (O75884 whole entry, looked up): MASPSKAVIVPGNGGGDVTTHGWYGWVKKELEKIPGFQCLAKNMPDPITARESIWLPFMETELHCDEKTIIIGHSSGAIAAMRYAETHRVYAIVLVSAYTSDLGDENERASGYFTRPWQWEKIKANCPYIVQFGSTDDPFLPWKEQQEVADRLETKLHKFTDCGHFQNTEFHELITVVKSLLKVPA
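Test system: recombinant human RBBP9. Quantity: 2.5 µM RBBP9 dispensing solution, before mixing. Detection: FP readout at 525/598 nm. Reagent: Serine-hydrolase probe FP-Rh, 375 nM pre-mixing. Measure: % inhibition. Control set: DMSO-treated enzyme wells and wells lacking RBBP9. Buffer or medium: Tris-NaCl-Pluronic buffer, pH 8.0. Times: preincubation 30 min plus labeling 45 min at 25 °C.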
p47phox inh – p47phox (human) inhibition; p47phox/p22phox peptide binding, fluorescence polarization, 2 h; 0.53% of 220,000 active; P14598; inhibition, % at 24.7 µM;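 active = inhibition above about 30%, limit read from the data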;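 note: 0% = p47phox with labelled peptide and 100% = labelled peptide alone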
WT yeast gro inh – growth inhibition of WT yeast, mitochondrial fusion screen | AID 1362 | mitochondrial fusion phenotypic screen, WT strain | 2.1% of 190,000 active | inhibition, % at 10 µM; in the data active = inhibition above about 58%; tested in S. cerevisiae
ROMK mod – modulators of human ROMK potassium channel; P48048; Tet-inducible ROMK, thallium flux fluorescence; actives lie on both sides; B-score at 10 µM; 2% of 130,000 active; AID 1918;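 active = signal ratio slope over the read window, or its plate-corrected B-score, at least 3 SD from the plate mean, either direction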;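 note: B-score of the F/F0 ratio slope over 7 to 12 s after thallium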
Cl transport mod – KCC2 (human) Cl- transport modulation. Q9H2X9. KCC2 cells, thallium flux FluoZin-2 fluorescence. B-score of Tl+ flux slope (higher = more flux/activation; lower = inhibition) at 10 µM. 2.2% of 190,000 active. AID 1456;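 active = thallium flux slope and its plate-corrected score both differing from the plate sample mean at a set confidence after two filtering rounds, in either direction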;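 note: slope of fluorescence scaled to starting intensity during 10 to 20 s after thallium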
KCC2 sec1 – KCC2 (human) modulation, secondary assay; shares compounds with Cl transport mod; HEK293-KCC2, thallium flux, FluoZin2 fluorescence; stronger effect = higher value; normalised thallium flux (F/F0 slope) at 10 µM; 15% of 3,700 active; AID 1713;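 active = thallium flux slope above the same plate's solvent-only control mean plus 3 SD; inconclusive = the two replicate wells disagree; inactive = no significant difference from solvent-only control wells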
KCC2 bumet counter – bumetanide-insensitive thallium flux in KCC2 cells with ouabain, counter-screen; AID 1714; 49% of 3,700 active; shares compounds with Cl transport mod; normalized thallium flux at 10 µM; HEK293-KCC2 + bumetanide/ouabain, thallium flux FluoZin2; stronger effect = higher value;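 active = thallium entry rate above the same plate's blocked-transporter control wells by more than 3 SD; inconclusive = the two repeat wells disagree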;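 note: raw slope of fluorescence over initial fluorescence between 10 and 20 s after thallium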
KCC2 secondary2 – KCC2 (human) modulation, second secondary assay | shares compounds with Cl transport mod | HEK293-KCC2, thallium flux FluoZin2 fluorescence; actives lie on both sides; F/F0 rise rate, 10–20 s post-thallium | normalized thallium flux at 10 µM | 23% of 3,700 active | AID 1715;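 active = thallium flux slope more than 3 SD above or below the plate's solvent-only control mean, mostly below; inconclusive = the two repeat wells disagreed; inactive = no significant shift from solvent-only controls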;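 note: raw slope with 0.1% DMSO as baseline and bumetanide as block control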
HEK counter1 – parental HEK flux effect, counter-screen | shares compounds with Cl transport mod | HEK293 parental cells, thallium flux FluoZin2, ouabain; baseline-ratio fluorescence slope, 10–20 s after thallium | thallium flux rate (normalised fluorescence) at 10 µM | 46% of 3,700 active;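 active = thallium flux rate significantly above the same plate's solvent-only control wells, beyond their mean plus 3 SD; inconclusive = the two replicate wells gave conflicting results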
KCC2 retest ouab – KCC2 (human) modulation, ouabain retest; shares compounds with Cl transport mod; HEK293-KCC2, thallium flux FluoZin2 fluorescence; bidirectional: low = inhibitor, high = activator; raw Tl+ flux slope (below DMSO = inhibition, above = activation) at 10 µM; 48% of 3,700 active; AID 1717;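 active = thallium flux slope beyond 3 SD from same-plate DMSO control mean in most replicates, usually higher, sometimes lower; inconclusive = repeat tests gave conflicting results; inactive = no significant difference from controls in most replicates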;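 note: slope of initial-normalized fluorescence between seconds 10 and 20 after thallium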
HEK293 Tl flux2 – acts in parental HEK cells, second KCC2 counter-screen | shares compounds with Cl transport mod | HEK293 parental, thallium flux FluoZin-2 fluorescence slope | thallium flux slope at 10 µM | 33% of 3,700 active | AID 1718;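 active = thallium flux slope above the same plate's solvent-control mean plus 3 SD in both duplicate wells; inconclusive = duplicate wells that disagreed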;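 note: run without ouabain in cells lacking the KCC2 cotransporter; slope of fluorescence scaled to its starting value between 10 and 20 s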
Active calls of the source: *. Rows were chosen to be rich in hits. Some 5.8% of all compounds tested hit in one or more screens of this group.

Screening Cn1cc(Br)c(C(=O)Nc2c(F)c(F)c(F)c(F)c2F)n1 returned 14-3-3 Bad inh -13.8, RBBP9 inh -4.8, p47phox inh -2.6, WT yeast gro inh -8.9, ROMK mod -0.115, Cl transport mod -3.61*, KCC2 sec1 inconclusive, KCC2 bumet counter inconclusive, KCC2 secondary2 0.0369, HEK counter1 0.00771, KCC2 retest ouab 0.023 and HEK293 Tl flux2 0.0106.
COc1ccc(NC(=O)CSc2nccn2-c2ccccc2)c(OC)c1 was read as 14-3-3 Bad inh -5.2, RBBP9 inh 1.5, p47phox inh -9.7, WT yeast gro inh -0.5 and Cl transport mod -0.0927.
For Oc1cccc2ccc(/C=C/c3cccs3)nc12 the results were 14-3-3 Bad inh -18.8, RBBP9 inh -13.2, p47phox inh -12.9, WT yeast gro inh 52.0, Cl transport mod 14.9*, KCC2 sec1 0.00962, KCC2 bumet counter 0.0186*, KCC2 secondary2 0.0316, HEK counter1 0.0129*, KCC2 retest ouab inconclusive and HEK293 Tl flux2 0.0111.
`O=C(Nc1nc(-c2ccccn2)cs1)c1ccc(Cl)s1` gave 14-3-3 Bad inh 1.8, RBBP9 inh 1.5, p47phox inh -21.7, WT yeast gro inh 66.5, Cl transport mod 37.4*, KCC2 sec1 0.00562, KCC2 bumet counter 0.0604*, KCC2 secondary2 0.06*, HEK counter1 0.0601*, KCC2 retest ouab 0.0544* and HEK293 Tl flux2 0.0629*.
`CCN(CC)C(=O)c1sc(NC(=O)c2ccoc2C)c(C(=O)OC)c1C` gave 14-3-3 Bad inh 8.4, RBBP9 inh 1.1, p47phox inh -15.8, WT yeast gro inh 7.6 and Cl transport mod 8.42*.
Screening CC(C)(C#CCN1CCCCC1)OCCOC(c1ccccc1)c1ccccc1 returned 14-3-3 Bad inh 5.2, RBBP9 inh -2.2, p47phox inh -3.4, WT yeast gro inh 20.2 and Cl transport mod -0.412.
For O=C(CN1CCCCC1)Nc1ccc(F)c(Cl)c1 the results were 14-3-3 Bad inh -16.6, RBBP9 inh -13.5, p47phox inh -4.4, WT yeast gro inh 9.4, ROMK mod -1.77 and Cl transport mod -0.647.
For N#CC1=C(N)C(C#N)(C#N)C(c2cccnc2)C2CC(c3ccccc3)CC=C12 (stereo unspecified) the results were 14-3-3 Bad inh -18.3, RBBP9 inh -7.3, p47phox inh -23.2, WT yeast gro inh 16.4 and Cl transport mod -2.58*.
